{"source": "ChEMBL document CHEMBL2069261", "about": "“Click-based synthesis of triazolobithiazole ΔF508-CFTR correctors for cystic fibrosis” (Bioorg Med Chem, 2012)", "key": {"[1]": {"molecular_target": "Cystic fibrosis transmembrane conductance regulator (Homo sapiens, UniProt P13569, F508DEL)", "sequence (P13569 as listed by the source)": "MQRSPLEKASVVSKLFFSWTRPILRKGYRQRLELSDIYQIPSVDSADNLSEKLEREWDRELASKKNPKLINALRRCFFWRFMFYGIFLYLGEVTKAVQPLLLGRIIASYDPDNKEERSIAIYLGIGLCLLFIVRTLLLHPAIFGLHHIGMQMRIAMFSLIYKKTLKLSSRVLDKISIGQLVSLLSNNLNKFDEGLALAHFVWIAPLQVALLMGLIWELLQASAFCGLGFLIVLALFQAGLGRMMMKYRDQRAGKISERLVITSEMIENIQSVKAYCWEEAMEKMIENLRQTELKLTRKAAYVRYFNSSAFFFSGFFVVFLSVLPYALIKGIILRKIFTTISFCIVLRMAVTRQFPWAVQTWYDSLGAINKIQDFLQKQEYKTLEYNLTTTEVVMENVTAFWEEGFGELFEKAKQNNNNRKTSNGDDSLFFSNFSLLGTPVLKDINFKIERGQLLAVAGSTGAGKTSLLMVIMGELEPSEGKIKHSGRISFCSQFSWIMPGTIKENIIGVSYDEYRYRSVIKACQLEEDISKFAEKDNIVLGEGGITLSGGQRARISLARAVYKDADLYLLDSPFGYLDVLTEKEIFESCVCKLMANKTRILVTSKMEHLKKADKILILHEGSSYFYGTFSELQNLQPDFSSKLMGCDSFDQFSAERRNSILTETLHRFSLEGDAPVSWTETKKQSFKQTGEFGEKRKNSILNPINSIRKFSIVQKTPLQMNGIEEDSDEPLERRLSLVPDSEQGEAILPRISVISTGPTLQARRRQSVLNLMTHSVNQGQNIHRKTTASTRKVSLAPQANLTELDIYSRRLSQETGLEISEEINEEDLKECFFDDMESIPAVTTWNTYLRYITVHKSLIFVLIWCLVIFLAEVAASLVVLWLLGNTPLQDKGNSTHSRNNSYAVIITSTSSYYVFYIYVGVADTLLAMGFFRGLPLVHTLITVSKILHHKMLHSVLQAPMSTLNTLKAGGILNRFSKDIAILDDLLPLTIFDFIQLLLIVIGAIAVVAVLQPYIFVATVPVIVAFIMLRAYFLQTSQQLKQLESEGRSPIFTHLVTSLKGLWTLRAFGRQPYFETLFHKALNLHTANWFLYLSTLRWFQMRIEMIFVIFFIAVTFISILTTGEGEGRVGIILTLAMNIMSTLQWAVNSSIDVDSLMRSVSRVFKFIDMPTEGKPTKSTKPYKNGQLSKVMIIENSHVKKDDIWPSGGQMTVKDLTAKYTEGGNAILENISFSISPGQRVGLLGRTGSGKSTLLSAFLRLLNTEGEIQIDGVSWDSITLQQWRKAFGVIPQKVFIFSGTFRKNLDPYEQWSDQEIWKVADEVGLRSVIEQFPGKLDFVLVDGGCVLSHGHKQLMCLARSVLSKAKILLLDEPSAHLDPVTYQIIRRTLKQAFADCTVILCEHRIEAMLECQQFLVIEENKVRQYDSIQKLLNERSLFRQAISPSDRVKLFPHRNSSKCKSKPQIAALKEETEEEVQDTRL", "assay": "(§1) Corrector activity at human CFTR deltaF508 mutant expressed in FRT cells stimulated forskolin and potentiator genistein with assessed as iodide influx incubated for 24 hrs", "format": "cell-based", "how_it_was_run": "(§2)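 Epithelial cells co-expressing ΔF508-CFTR and a fluorescent halide sensor were treated with compound for 24 h across a dose range. They were then stimulated with forskolin (cAMP agonist) plus genistein (potentiator), and I⁻ influx was read from the sensor. Vmax and EC50 were taken from the dose-response curves. n=4, with S.E. reported.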"}, "[2]": {"assay": "Lipophilicity, log P of the compound", "format": "physicochemical", "details": "octanol/water", "how_it_was_run": "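LogP was estimated from HPLC retention times. The capacity factor was calculated and correlated to logP values.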"}, "[3]": {"test_system": "Cystic fibrosis transmembrane conductance regulator (Homo sapiens), P13569 [F508del]", "sequence (P13569 as listed by the source)": "as above", "assay": "as §1", "format": "cell-based", "how_it_was_run": "as §2"}}, "note": "pEC50: −log10 of the molar value. Active and inactive are the calls of the source. No cut-off for these calls is given here."}
{"smiles": "COC(=O)c1cn(-c2sc(Nc3cc(Cl)ccc3OC)nc2-c2sc(NC(=O)C(C)(C)C)nc2C)nn1", "values": [{"measurement": "pEC50", "setting": "[1]", "value": 5.34}, {"measurement": "logP", "setting": "[2]; read-out: logP", "value": 4.8}]}
{"smiles": "CNc1nc(-c2sc(NC(=O)C(C)(C)C)nc2C)c(-n2cc(-c3ccccc3)nn2)s1", "values": [{"measurement": "pEC50", "setting": "[1]", "value": 5.31}]}
{"smiles": "COc1ccc(Cl)cc1Nc1nc(-c2sc(NC(=O)C(C)(C)C)nc2C)c(-n2cc(CO)nn2)s1", "values": [{"measurement": "pEC50", "setting": "[1]", "value": 5.80}, {"measurement": "logP", "setting": "[2]; read-out: logP", "value": 4.8}]}
{"smiles": "COc1ccc(Cl)cc1Nc1nc(-c2sc(NC(=O)C(C)(C)C)nc2C)c(-n2cc(C(=O)O)nn2)s1", "values": [{"measurement": "logP", "setting": "[2]; read-out: logP", "value": 4.8}]}
{"smiles": "COc1ccc(Cl)cc1Nc1nc(-c2sc(NC(=O)C(C)(C)C)nc2C)c(-n2cc(-c3ccccc3)nn2)s1", "values": [{"measurement": "pEC50", "setting": "[1]", "value": 6.85}]}
{"smiles": "COc1ccc(Cl)cc1Nc1nc(-c2sc(NC(=O)c3ccccc3)nc2C)cs1", "values": [{"measurement": "Activity", "setting": "[3]", "value": "Active"}, {"measurement": "logP", "setting": "[2]", "value": 5.96}]}
{"smiles": "Cc1nc(NC(=O)C(C)(C)C)sc1-c1nc(N)sc1-n1cc(-c2ccccc2)nn1", "values": [{"measurement": "pEC50", "setting": "[1]", "value": 5.82}]}
